Assay outcomes (PubChem BioAssay)
MEKK2 mut-MEK5: signal of MEK5 binding to mutant human MEKK2 PB1 domain. bead flow cytometry, Alexa488-MEK5 binding to MEKK2 mutant. percent response, % at 10 µM. hit rate 0.35% among 290,000; in the data active means percent response above about 24%, passing the limit was not always enough
Apaf1 inhib: human Apaf-1 inhibition. inhibition, % at 20 µM. reconstituted apoptosome caspase-3 activity, DEVD-Rh110 fluorescence. O14727. AID 489030. hit rate 0.71% among 330,000; active means inhibition of at least 40% at 20 µM;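 further: plate controls were DMSO wells for no effect and DEVD-CHO caspase inhibitor wells for full effect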
Target sequence (O14727 whole entry, looked up): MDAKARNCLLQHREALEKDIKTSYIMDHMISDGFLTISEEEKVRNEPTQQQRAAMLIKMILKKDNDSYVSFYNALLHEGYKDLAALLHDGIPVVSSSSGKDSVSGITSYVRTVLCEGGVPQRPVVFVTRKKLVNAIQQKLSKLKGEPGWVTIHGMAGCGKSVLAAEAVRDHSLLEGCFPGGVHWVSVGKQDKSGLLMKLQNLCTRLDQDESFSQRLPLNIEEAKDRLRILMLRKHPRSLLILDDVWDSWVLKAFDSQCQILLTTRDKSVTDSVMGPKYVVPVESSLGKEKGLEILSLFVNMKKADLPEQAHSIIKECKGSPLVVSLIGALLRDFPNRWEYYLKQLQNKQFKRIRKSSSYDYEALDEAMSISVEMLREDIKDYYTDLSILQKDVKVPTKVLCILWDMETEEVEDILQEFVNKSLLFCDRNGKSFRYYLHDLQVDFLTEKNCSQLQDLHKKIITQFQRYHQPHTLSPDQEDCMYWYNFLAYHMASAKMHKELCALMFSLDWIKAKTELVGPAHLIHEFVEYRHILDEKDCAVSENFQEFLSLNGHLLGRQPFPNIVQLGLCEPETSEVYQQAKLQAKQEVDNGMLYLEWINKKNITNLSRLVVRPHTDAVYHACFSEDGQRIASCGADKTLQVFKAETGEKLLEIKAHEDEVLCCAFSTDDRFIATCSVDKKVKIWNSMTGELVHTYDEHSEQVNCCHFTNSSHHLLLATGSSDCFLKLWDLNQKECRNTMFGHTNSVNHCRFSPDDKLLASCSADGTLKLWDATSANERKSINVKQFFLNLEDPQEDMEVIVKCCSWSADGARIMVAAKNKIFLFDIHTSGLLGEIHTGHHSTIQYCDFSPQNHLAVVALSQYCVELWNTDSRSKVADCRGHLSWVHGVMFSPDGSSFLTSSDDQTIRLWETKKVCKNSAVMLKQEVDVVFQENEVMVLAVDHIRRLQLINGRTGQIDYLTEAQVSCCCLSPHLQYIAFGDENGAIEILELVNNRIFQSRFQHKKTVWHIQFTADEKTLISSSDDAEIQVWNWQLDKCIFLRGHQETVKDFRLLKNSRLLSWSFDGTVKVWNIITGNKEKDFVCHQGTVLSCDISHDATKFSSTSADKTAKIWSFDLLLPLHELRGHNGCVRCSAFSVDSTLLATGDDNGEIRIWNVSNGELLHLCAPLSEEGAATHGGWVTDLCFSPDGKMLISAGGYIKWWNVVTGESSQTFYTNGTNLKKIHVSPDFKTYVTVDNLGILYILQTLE
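System: Apoptosome proteins | Medium: Hepes pH 7.5 with detergent and BSA | Also added: Cytochrome c trigger plus (Z-DEVD)2-Rh110 caspase-3 substrate | Incubation: 30 min compound preincubation, 50 min activation, room temperature | Detection: Rhodamine 110 fluorescence at Ex 480/Em 540 nm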
PREPL inhibitor: inhibits the human prolyl oligopeptidase-like enzyme; AID 2751; recombinant PREPL, fluorescence polarization activity-based probe; inhibition, % at 5.96 µM; hit rate 0.68% among 320,000;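 further: 0% = enzyme with DMSO and 100% = wells lacking enzyme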
MEKK3 PB1 HTS: MEKK3-MEK5 PB1 interaction, increase or decrease; Q99759; bead-based flow cytometry, Alexa488-MEK5 binding to MEKK3; actives lie on both sides; 0 = blocked by unlabeled MEK5, 100 = vehicle; binding response (% of control), % at 10 µM; hit rate 1.4% among 290,000; AID 1529;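 active means binding response more than 3 SD above or below the average of its plate-row segment, actives on both sides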;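 further: Alexa488 bead fluorescence after subtracting the streptavidin-only scavenger bead signal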
MEKK2wt PB1 HTS: raises or lowers MEK5 binding to wildtype human MEKK2 PB1 domain; Q9Y2U5; bead flow cytometry, Alexa488-MEK5 binding to MEKK2 WT; actives lie on both sides; binding response (% of control), % at 10 µM; hit rate 1.1% among 290,000; AID 1531; in the data active means binding response below about 67% or above about 130%
UBC13 polyUb: inhibitors of human UBC13 polyubiquitin chain formation; inhibition, % at 20 µM; P61088; hit rate 0.47% among 330,000; TR-FRET; in the data active means inhibition above about 45%, passing the limit was not always enough
PREPL inh cf: human PREPL inhibition, confirmation | recombinant PREPL, fluorescence polarization activity probe | AID 2803 | inhibition, % at 5.96 µM | hit rate 67% among 2,000 | shares compounds with PREPL inhibitor;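 further: 0% = protein with DMSO and 100% = wells lacking protein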
* hit, by the source's call; / = no result given; + = active, no number; [ ] = another dose, or the depositor's remark. The list is not random: actives were taken first. Their share in the collection is about 3.1%. Unless noted, no stated cut-off is given here; in the data, active means inhibition above about 43%; inactive means the rest.

SMILES | MEKK2 mut-MEK5 | Apaf1 inhib | PREPL inhibitor | MEKK3 PB1 HTS | MEKK2wt PB1 HTS | UBC13 polyUb | PREPL inh cf
Cc1ccsc1/C=C/C1=Cc2c(sc(NC(=O)CSc3n[nH]c(N)n3)c2C#N)C(C)(C)C1 | -12 | 16 | -40 | 93 | 76 | 11 | /
COc1ccc(-c2nn3c(-c4ccccc4)nnc3s2)cc1 | 3 | 11 | -1 | 105 | 108 | 11 | /
O=C(COC(=O)c1ccc2c(c1)OCCO2)Nc1cccc(S(=O)(=O)N2CCOCC2)c1 | 0 | 8 | 72* | 123 | 109 | -5 | 8
Oc1ccc(/C=N/Nc2nc(-c3cccnc3)nc3ccccc23)c(O)c1 | 4 | -15 | 58* | 102 | 108 | -25 | 42
CN(C)CCCN(C(=O)c1ccco1)c1nc2ccc(F)cc2s1 | 2 | -99 | -87 | 102 | 104 | 18 | /
Cc1ccc(S(=O)(=O)N2CCCC2)cc1C(=O)N1CCN(Cc2ccccc2)CC1 | -2 | 1 | 11 | 103 | 100 | -2 | /
CCCCNC(=O)C(=O)N/N=C/c1ccc(OCC(=O)Nc2cccc(OC)c2)c(OC)c1 | -1 | -2 | 6 | 105 | 109 | -1 | /
N#C/C(=C\c1ccc(OC(=O)c2cccs2)cc1)c1nc2ccccc2[nH]1 | -3 | 15 | 55* | 79 | 80 | -15 | 12
N#Cc1nc(/C=C/c2ccccc2)oc1NCCCN1CCOCC1 | 1 | -10 | 47* | 104 | 102 | 14 | 39
CC#C[C@]1(O)CC[C@H]2[C@@H]3CCC4=CC(=O)CCC4=C3[C@@H](c3ccc(N(C)C)cc3)C[C@@]21C | 2 | 18 | 50* | 92 | 94 | -12 | 46*
CNC(=O)CN1C(=O)c2cccc3cccc1c23 | 4 | -7 | 2 | 101 | 100 | 9 | /
Cc1c(O)ccc(/C=N/Nc2nc(-c3cccnc3)nc3ccccc23)c1O | -1 | -1 | 72* | 97 | 106 | -26 | 72*
COc1ccc(COC(=O)CCS(=O)(=O)c2ccc(C)cc2)cc1F | / | 8 | -20 | / | / | -4 | /
CCNc1cc(O)ccc1C | / | 9 | 70* | / | / | -17 | 15
O=C(NCCNC(=O)c1ccccn1)c1ccc(-c2ccccc2)cc1 | 12 | -5 | -12 | 107 | 106 | 4 | /
CCCC(=O)NC(C)c1nc2ccccc2n1C (centres undefined) | 7 | -2 | -4 | 99 | 105 | 3 | /
Cc1ccn2c(NC3CCCC3)c(-c3ccccn3)nc2c1 | 7 | 0 | 72* | 101 | 109 | 34 | 69*
NS(=O)(=O)c1ccc(CCNC(=O)CSc2ccc(Cl)cc2)cc1 | 12 | 3 | -8 | 103 | 114 | 7 | /
Cc1ccc(NS(=O)(=O)c2ccc(C(=O)Nc3nncs3)cc2)cc1 | / | 1 | 45* | / | / | -4 | 8
CN1CCC(=O)N([C@H](CSc2ccccc2)Cc2ccccc2)CC1 | 7 | 3 | -1 | 102 | 98 | -2 | /
c1ccc(-c2oc3ncnc(NCCCN4CCOCC4)c3c2-c2ccccc2)cc1 | 3 | 35 | 14 | 108 | 123 | 22 | /
CCN1C(=C(C#N)C#N)C=Cc2cc(C)ccc21 | 5 | -49 | -2 | 107 | 109 | 6 | /
Fc1cccc(CCN2CCNC[C@@H]2CC2CCCCC2)c1 | / | 29 | 44* | / | / | 24 | 42
C=CCNC(=O)/C(C#N)=C/c1c(N2CCN(c3ccc(OC)cc3)CC2)nc2c(C)cccn2c1=O | 10 | 21 | 57* | 107 | 105 | 5 | 50*
COc1cc(NS(=O)(=O)c2ccc(NC(=S)NC(C)=O)cc2)nc(OC)n1 | / | -17 | -3 | / | / | -7 | /
SMILES | MEKK2 mut-MEK5 | Apaf1 inhib | PREPL inhibitor | MEKK3 PB1 HTS | MEKK2wt PB1 HTS | UBC13 polyUb | PREPL inh cf
CCn1c(=O)cc(SCC(=O)N2CCCCC2)c2ccccc21 | 3 | -11 | 13 | 106 | 101 | 20 | /
COCCn1c(CN(C)Cc2ccccc2)nc2c1c(=O)n(C)c(=O)n2C | 0 | -2 | 53* | 93 | 94 | 1 | 37
Cc1ccccc1NC(=O)CSc1ccc(-c2ccco2)nn1 | 10 | 0 | 7 | 98 | 90 | 2 | /
CCC(CO)Oc1cc(NCc2ccccc2Cl)c2ncn(C(C)C)c2c1 (centres undefined) | / | 24 | 60* | / | / | 4 | 30
CCC(C)Sc1nnc(NS(=O)(=O)Cc2ccccc2)s1 (centres undefined) | 6 | 8 | 20 | 100 | 97 | -9 | /
Cc1[nH]c2ccccc2c1C(c1ccncc1)N1CCN(c2ccccn2)CC1 (centres undefined) | -1 | 13 | + | 101 | 97 | -2 | 13
O=C(Oc1ccc(OC(=O)c2ccco2)c(S(=O)(=O)c2ccc(Br)cc2)c1)c1ccco1 | -2 | 7 | 94* | 101 | 100 | -11 | 93*
N#Cc1sc(=O)[nH]c1Cl | 3 | -8 | -1 | 107 | 104 | -4 | /
CC(=O)Nc1ccc(OCC(O)CN2CCN(c3ccc(C)c(Cl)c3)CC2)cc1 (centres undefined) | 2 | 2 | 44* | 100 | 99 | 1 | 39
O=C(COc1ccc(Cl)cc1)Nc1ccc(N2CCN(C(=O)c3ccco3)CC2)cc1 | 5 | 1 | 49* | 108 | 106 | 2 | 48*
Cc1cc(C)n(-c2c(C)[nH]c3ccccc23)n1 | -3 | -10 | 1 | 99 | 97 | -4 | /
CN(C)CCCN(C(=O)c1ccco1)c1nc(-c2ccc(Cl)cc2)cs1 | 8 | 21 | -128 | 100 | 138 | 10 | /
CCCC(=O)N1CCN(c2ccc(NC(=O)c3cc4ccccc4o3)cc2Cl)CC1 | -7 | 21 | 45* | 91 | 94 | -14 | 36
Cc1ccc2c(c1)c1c(n2CC(O)CN2CCCCCC2)CCCC1 (centres undefined) | 14 | 4 | 45* | 106 | 123 | 11 | 42
O=C(COC(=O)c1cc(Cl)ccc1O)NCC1CCCO1 (centres undefined) | / | 4 | -2 | / | / | -5 | /
Cc1c(C(=O)O)cccc1-c1ccc(/C=N/Nc2ccc(Br)cc2)o1 | -2 | 8 | 46* | 97 | 97 | -18 | 22
Cc1cc[n+](CC(=O)c2cccc([N+](=O)[O-])c2)c2ccccc12 | 1 | 14 | 45* | 95 | 99 | 6 | 14
